Assay results from paper PMC9798253 (Protein Science : A Publication of the Protein Society, 2023).

What was measured:
[1] = tested on: GST-tagged TRD domain of MECP2 (170–325 of NP_004983); experiment: Peptide SPOT array binding of ADD peptides to GST-TRD; conditions: 25 nM GST-TRD; 1 h; ECL detection (anti-GST)
In short: (§1)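 The cellulose-bound peptide arrays included alanine-substituted variants. Purified protein was applied for 1 h. Detection used anti-GST (1:12,000) or anti-MBP (1:10,000) for 1 h, then HRP secondary for 1 h.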

[2] = tested on: ADD D529A/D530A/D531A triple mutant; experiment: Peptide SPOT array binding of TRD peptides to ADD triple mutant; design: species or system human; conditions: 25 nM ADD mutant; 1 h; ECL detection
In short: as §1

[3] = tested on: GST-TRD (TRD domain of MECP2); experiment: GST-pulldown of MBP-ADD; type: binding; conditions: 1 μg each protein; 25 mM Tris/HCl pH 8, 200 mM KCl; 1 h, 6°C; SDS-PAGE

TRD binding of ADD peptides on SPOT array [1]	Substance	further results
showed TRD binding with the WT sequence	ADD 496–510: ADD surface peptide on SPOT array, WT sequence	–
–	TRD residues 214–228: 15mer SPOT peptide, TRD residues E214‐T228, WT peptide (EKSPGKLLVKMPFQT)	binding of ADD D529A/D530A/D531A triple mutant to TRD peptide on SPOT array [2]: Binding was lost
showed TRD binding with the WT sequence	ADD 592–606: ADD surface peptide on SPOT array, WT sequence	–
showed TRD binding with the WT sequence	ADD 522–536: ADD surface peptide on SPOT array, WT sequence	–
–	MBP-ADD: ADD domain of DNMT3A (476–614 of Q9Y6K1) as maltose‐binding protein (MBP) fusion	pulldown of MBP-ADD by GST-TRD [3]: strong and specific pulldown
